Results: ChEMBL document CHEMBL1149250, “Optimization of protein kinase CK2 inhibitors derived from 4,5,6,7-tetrabromobenzimidazole” (J Med Chem, 2004)
Active and inactive are the calls of the source. The rule behind the calls is not given here.

Columns and labels:
Casein kinase II = Casein kinase II (Homo sapiens, UniProt P19784+P67870+P68400); experiment: Inhibition of CK2; type: protein-complex assay
Jurkat [1] = experiment: Inhibition of cell viability in Jurkat T cells after 24 hrs by MTT method; type: functional, cell-based; settings: Homo sapiens
Method in brief: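 Human Jurkat T-leukemia cells, grown in RPMI-1640 with 10% FCS, were resuspended at 10⁶ cells/mL in medium with 1% FCS. They were exposed to increasing compound concentrations for 24 h at 37 °C. Controls received DMSO (0.5% v/v), set as 100% viability. Viability was read by MTT. Values are means ± SEM of three separate experiments; DC50 was taken as the concentration halving viability.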

[2] = target: Tyrosine-protein kinase CSK (Homo sapiens) (UniProt P41240); experiment: Inhibition of CSK at 10 uM relative to control
Method in brief: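 Kinase selectivity panel: activity of each kinase measured with inhibitor at 10 μM. Residual activity is expressed as a percentage of a control run without inhibitor. Assays were linear with respect to time and enzyme concentration. Lyn, c-Fgr and Syk were purified from rat spleen. Golgi CK came from rat lactating mammary gland.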

[3] = target: Casein kinase I (Homo sapiens) (UniProt Q9HCP0+P78368+P48730+P49674+P48729); experiment: Residual activity of CK1 at 10 uM relative to control
[4] = target: Tyrosine-protein kinase Lyn (Homo sapiens) (UniProt P07948); experiment: Residual activity of Lyn at 10 uM relative to control
[5] = target: Tyrosine-protein kinase SYK (Rattus norvegicus) (UniProt Q64725); experiment: Residual activity of Syk at 10 uM relative to control
[6] = target: Ribosomal protein S6 kinase alpha-5 (Homo sapiens) (UniProt O75582); experiment: Residual activity of MSK1 at 10 uM relative to control
[7] = target: MAP kinase-activated protein kinase 5 (Homo sapiens) (UniProt Q8IW41); experiment: Residual activity of PRAK at 10 uM relative to control
[8] = target: Ribosomal protein S6 kinase beta-1 (Homo sapiens) (UniProt P23443); experiment: Residual activity of S6K1 at 10 uM relative to control
[9] = target: Mitogen-activated protein kinase 12 (Homo sapiens) (UniProt P53778); experiment: Residual activity of SAPK3/p38gamma relative to control
[10] = target: T1, Ribosomal protein S6 kinase alpha-1 (Homo sapiens, UniProt Q15418); experiment: Residual activity of MAPKAPK1a at 10 uM relative to control
Homo sapiens [11] = species on record: Homo sapiens; experiment: Inhibition of phosphorylase kinase at 10 uM relative to control
[12] = target: Mitogen-activated protein kinase 13 (Homo sapiens) (UniProt O15264); experiment: Residual activity of SAPK4/p38delta at 10 uM relative to control
[13] = target: cAMP-dependent protein kinase (PKA) (Homo sapiens) (UniProt P22694+P17612+P22612); experiment: Inhibition of PKA at 10 uM relative to control; values are per cent of control
[14] = target: Serine/threonine-protein kinase Sgk1 (Homo sapiens) (UniProt O00141); experiment: Inhibition of SGK at 10 uM relative to control; values are per cent of control
[15] = target: T2, Dual specificity mitogen-activated protein kinase kinase 1 (Homo sapiens, UniProt Q02750); experiment: Inhibition of MKK1 at 10 uM relative to control; values are per cent of control
[16] = target: 3-phosphoinositide-dependent protein kinase 1 (Homo sapiens) (UniProt O15530); experiment: Inhibition of PDK1 at 10 uM relative to control; values are per cent of control
[17] = target: AMP-activated protein kinase (AMPK) alpha-1/beta-1/gamma-1 (Homo sapiens) (UniProt P54619+Q9Y478+Q13131); experiment: Inhibition of AMPK at 10 uM relative to control; values are per cent of control
Homo sapiens [18] = species on record: Homo sapiens; experiment: Inhibition of PP2A at 10 uM relative to control; values are per cent of control
[19] = target: Rho-associated protein kinase 2 (Homo sapiens) (UniProt O75116); experiment: Inhibition of ROCK2 at 10 uM relative to control; values are per cent of control
[20] = target: T3, Dual specificity tyrosine-phosphorylation-regulated kinase 1A (Homo sapiens, UniProt Q13627); experiment: Inhibition of DYRK1A at 10 uM relative to control; values are per cent of control
[21] = target: Glycogen synthase kinase-3 beta (Homo sapiens) (UniProt P49841); experiment: Inhibition of GSKbeta at 10 uM relative to control; values are per cent of control
[22] = target: Serine/threonine-protein kinase Chk1 (Homo sapiens) (UniProt O14757); experiment: Inhibition of at CHK1 at 10 uM relative to control; values are per cent of control
[23] = target: MAP kinase-activated protein kinase 2 (Homo sapiens) (UniProt P49137); experiment: Inhibition of MAPKAPK2 at 10 uM relative to control; values are per cent of control
[24] = target: Protein kinase C alpha type (Homo sapiens) (UniProt P17252); experiment: Inhibition of PKCalpha at 10 uM relative to control; values are per cent of control
[25] = target: RAC-alpha serine/threonine-protein kinase (Homo sapiens) (UniProt P31749); experiment: Inhibition of PKBalpha at 10 uM relative to control; values are per cent of control
[26] = target: Mitogen-activated protein kinase 1 (Homo sapiens) (UniProt P28482); experiment: Inhibition of MAPK2/ERK2 at 10 uM relative to control; values are per cent of control
[27] = target: Mitogen-activated protein kinase 8 (Homo sapiens) (UniProt P45983); experiment: Inhibition of JNK/SAPK1c at 10 uM relative to control; values are per cent of control
[28] = target: Mitogen-activated protein kinase 14 (Homo sapiens) (UniProt Q16539); experiment: Inhibition of SAPK2a/p38 at 10 uM relative to control; values are per cent of control
[29] = target: Mitogen-activated protein kinase 11 (Homo sapiens) (UniProt Q15759); experiment: Inhibition of SAPK2b/p38--beta-2 at 10 uM relative to control; values are per cent of control
Jurkat [30] = experiment: Induction of mitochondrial depolarization in Jurkat T cells up to 10 uM; type: functional, cell-based; settings: Homo sapiens
[31] = target: T3, Dual specificity tyrosine-phosphorylation-regulated kinase 1A; experiment: Inhibition of DYRK1A
[32] = target: T2, Dual specificity mitogen-activated protein kinase kinase 1; experiment: Inhibition of MKK1
[33] = target: T1, Ribosomal protein S6 kinase alpha-1; experiment: Inhibition of MAPKAPK1a
[34] = target: Serine/threonine-protein kinase Sgk1 (Homo sapiens, UniProt O00141); experiment: Inhibition of SGK
[35] = target: Cyclin-dependent kinase 2/cyclin A (Homo sapiens, UniProt P24941); experiment: Inhibition of CDK2/Cyclin A; type: protein-complex assay
Jurkat [36] = experiment: Induction of caspase activation assessed as PARP cleavage in Jurkat T cells; type: functional, cell-based; settings: Homo sapiens
Method in brief: (§1)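 Jurkat T cells suspended at 10⁶ cells/mL in RPMI-1640 with 1% fetal calf serum, treated 14 h at 37 °C with 5 or 10 μM compound; untreated cells as control, 50 ng/mL anti-Fas as apoptotic control. Cells lysed in hypo-osmotic buffer; caspase activation read by Western blot as degradation of HS1 (full length and major fragment) and PARP.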

Jurkat [37] = experiment: Induction of caspase activation assessed as HS1 protein cleavage in Jurkat T cells; type: functional, cell-based; settings: Homo sapiens; method in brief: as §1
[38] = target: Tyrosine-protein kinase Lck (Homo sapiens) (UniProt P06239); experiment: Inhibition of Lck at 10 uM relative to control; values are per cent of control
[39] = target: EKC/KEOPS complex subunit BUD32 (Saccharomyces cerevisiae S288c) (UniProt P53323); experiment: Inhibition of PiD261 at 10 uM relative to control; values are per cent of control

T2 sequence (Q02750 whole entry): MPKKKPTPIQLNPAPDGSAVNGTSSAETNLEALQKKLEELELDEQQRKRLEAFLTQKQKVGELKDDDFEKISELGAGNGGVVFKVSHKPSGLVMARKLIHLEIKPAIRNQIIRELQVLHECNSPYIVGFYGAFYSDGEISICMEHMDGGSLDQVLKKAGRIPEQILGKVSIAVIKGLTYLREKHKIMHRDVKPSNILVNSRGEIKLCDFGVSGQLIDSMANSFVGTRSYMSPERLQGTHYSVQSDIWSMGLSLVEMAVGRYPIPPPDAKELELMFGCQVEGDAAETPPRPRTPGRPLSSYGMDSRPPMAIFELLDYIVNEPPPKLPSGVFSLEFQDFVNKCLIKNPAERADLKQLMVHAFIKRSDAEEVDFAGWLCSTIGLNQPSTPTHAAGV
T1 sequence (Q15418 whole entry): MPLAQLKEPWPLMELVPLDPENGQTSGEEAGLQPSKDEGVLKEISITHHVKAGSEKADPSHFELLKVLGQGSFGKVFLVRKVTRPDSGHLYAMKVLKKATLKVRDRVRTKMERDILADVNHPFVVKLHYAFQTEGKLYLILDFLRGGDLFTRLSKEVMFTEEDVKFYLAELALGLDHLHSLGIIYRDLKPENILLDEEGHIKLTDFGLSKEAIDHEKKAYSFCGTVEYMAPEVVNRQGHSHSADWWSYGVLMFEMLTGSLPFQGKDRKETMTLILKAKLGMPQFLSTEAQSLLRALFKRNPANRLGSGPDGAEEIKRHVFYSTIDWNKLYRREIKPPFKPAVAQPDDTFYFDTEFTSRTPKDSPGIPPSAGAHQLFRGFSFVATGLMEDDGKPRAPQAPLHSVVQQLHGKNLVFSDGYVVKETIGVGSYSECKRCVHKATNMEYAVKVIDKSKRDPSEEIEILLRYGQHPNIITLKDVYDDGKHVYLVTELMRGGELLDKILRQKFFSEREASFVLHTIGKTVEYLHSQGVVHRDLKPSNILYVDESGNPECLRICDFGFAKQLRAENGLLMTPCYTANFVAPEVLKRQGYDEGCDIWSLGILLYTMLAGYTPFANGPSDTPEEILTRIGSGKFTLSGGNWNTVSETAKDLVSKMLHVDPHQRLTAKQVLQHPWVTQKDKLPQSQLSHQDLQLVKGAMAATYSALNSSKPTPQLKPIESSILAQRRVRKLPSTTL
Chain of Casein kinase II (P67870 whole entry): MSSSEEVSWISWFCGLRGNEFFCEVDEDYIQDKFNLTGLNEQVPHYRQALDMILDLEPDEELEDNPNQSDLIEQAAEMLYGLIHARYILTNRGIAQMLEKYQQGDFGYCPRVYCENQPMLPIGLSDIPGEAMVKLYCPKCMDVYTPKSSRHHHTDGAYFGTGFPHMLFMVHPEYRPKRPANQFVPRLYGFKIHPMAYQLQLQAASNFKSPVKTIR
Chain of Casein kinase II (P68400 whole entry): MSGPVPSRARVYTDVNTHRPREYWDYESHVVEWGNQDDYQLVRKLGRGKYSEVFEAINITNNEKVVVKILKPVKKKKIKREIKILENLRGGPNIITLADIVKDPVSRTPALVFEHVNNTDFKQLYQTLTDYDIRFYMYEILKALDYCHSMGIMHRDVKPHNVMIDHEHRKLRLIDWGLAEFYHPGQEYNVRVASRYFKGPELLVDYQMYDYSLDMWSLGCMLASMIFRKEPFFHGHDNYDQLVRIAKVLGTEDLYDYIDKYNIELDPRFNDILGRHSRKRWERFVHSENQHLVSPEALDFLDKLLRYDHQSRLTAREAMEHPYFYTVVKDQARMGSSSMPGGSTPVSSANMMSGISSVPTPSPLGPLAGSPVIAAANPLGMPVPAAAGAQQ
Chain of Casein kinase II (P19784 whole entry): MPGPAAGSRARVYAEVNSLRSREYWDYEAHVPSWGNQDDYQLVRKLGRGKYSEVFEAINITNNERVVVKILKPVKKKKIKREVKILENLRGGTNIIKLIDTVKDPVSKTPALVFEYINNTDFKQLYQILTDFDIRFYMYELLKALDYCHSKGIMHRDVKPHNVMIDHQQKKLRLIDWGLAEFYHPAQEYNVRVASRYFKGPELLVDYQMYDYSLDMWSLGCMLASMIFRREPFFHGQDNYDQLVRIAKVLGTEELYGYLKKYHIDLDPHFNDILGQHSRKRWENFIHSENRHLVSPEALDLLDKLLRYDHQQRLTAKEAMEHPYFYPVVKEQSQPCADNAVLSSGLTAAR
Chain of Rho-associated protein kinase 2 (Homo sapiens) (O75116 whole entry, looked up): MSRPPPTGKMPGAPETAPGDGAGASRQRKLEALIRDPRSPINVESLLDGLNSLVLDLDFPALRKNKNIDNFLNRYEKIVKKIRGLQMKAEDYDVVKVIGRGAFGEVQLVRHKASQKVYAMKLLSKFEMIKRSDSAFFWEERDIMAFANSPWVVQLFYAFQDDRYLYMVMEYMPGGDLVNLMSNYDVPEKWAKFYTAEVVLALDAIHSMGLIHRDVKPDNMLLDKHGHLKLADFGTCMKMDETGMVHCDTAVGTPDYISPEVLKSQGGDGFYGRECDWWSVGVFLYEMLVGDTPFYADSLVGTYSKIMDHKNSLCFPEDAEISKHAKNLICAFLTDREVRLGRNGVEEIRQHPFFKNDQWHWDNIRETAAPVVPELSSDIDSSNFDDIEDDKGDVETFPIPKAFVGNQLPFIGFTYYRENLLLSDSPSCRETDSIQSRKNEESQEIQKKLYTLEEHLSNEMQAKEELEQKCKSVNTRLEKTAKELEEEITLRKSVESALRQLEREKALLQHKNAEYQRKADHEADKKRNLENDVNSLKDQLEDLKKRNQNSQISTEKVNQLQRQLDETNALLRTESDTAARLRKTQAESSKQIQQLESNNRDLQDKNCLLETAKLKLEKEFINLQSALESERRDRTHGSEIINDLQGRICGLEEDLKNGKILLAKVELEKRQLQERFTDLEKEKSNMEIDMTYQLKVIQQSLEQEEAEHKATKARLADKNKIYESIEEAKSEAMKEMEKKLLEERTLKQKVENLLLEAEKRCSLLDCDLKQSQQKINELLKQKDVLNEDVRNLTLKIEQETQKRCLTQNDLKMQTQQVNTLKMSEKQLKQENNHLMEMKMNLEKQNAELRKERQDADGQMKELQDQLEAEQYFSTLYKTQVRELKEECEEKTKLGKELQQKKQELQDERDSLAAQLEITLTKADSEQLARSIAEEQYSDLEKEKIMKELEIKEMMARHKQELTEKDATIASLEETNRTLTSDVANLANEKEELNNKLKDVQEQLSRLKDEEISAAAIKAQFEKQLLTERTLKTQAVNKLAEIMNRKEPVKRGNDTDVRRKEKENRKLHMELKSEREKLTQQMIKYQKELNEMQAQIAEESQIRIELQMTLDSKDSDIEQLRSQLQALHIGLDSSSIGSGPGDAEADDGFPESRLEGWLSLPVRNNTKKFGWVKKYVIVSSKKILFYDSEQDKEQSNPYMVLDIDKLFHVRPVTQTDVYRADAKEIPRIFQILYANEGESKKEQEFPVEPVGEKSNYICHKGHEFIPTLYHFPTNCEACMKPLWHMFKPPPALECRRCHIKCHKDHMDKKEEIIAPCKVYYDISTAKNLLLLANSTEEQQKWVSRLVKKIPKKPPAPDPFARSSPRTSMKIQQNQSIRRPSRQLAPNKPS
Chain of Glycogen synthase kinase-3 beta (Homo sapiens) (P49841 whole entry, looked up): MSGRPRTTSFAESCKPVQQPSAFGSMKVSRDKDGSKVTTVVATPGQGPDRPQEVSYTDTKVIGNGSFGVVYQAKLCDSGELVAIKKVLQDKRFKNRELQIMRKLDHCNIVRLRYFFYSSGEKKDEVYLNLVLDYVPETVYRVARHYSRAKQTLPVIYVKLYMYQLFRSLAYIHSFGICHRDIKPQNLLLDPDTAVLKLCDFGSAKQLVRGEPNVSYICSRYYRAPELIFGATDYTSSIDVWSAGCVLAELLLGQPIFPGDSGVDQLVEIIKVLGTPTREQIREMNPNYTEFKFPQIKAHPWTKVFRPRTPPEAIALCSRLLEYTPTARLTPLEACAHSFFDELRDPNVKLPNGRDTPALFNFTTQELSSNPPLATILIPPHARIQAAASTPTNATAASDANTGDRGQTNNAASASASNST
Chain of MAP kinase-activated protein kinase 2 (Homo sapiens) (P49137 whole entry, looked up): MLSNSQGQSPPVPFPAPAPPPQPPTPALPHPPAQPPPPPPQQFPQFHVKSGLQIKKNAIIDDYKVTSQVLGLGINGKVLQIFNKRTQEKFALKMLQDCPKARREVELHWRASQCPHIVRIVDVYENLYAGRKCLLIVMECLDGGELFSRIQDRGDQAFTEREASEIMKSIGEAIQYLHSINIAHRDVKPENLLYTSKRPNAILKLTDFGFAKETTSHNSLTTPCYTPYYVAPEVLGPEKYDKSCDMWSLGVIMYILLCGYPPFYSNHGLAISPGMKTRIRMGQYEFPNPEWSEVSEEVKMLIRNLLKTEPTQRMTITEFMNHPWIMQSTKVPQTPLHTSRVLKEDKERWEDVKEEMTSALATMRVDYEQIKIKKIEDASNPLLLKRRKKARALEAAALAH
Chain of RAC-alpha serine/threonine-protein kinase (Homo sapiens) (P31749 whole entry): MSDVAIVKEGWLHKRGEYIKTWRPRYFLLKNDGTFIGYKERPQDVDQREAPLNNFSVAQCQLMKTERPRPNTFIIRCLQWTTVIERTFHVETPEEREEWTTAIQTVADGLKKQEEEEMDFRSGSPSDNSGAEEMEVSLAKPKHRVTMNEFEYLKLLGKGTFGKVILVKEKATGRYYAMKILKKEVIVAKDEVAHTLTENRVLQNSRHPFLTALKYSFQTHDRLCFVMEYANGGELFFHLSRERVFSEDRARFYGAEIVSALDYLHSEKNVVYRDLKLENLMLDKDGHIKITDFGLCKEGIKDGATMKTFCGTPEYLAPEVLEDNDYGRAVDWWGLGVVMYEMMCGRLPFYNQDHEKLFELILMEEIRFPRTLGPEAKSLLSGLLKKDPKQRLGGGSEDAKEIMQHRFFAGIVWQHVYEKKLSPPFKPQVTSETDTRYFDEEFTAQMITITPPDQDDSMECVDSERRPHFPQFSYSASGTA

SMILES: CNc1nc2c(Br)c(Br)c(Br)c(Br)c2[nH]1
- IC50 (Casein kinase II): 210 nM
- Ki (Casein kinase II): 90 nM

SMILES: O=c1[nH]c2c(Br)c(Br)c(Br)c(Br)c2[nH]1
- IC50 (Casein kinase II): 360 nM
- Ki (Casein kinase II): 150 nM

SMILES: C=CCn1c(Br)nc2c(Br)c(Br)c(Br)c(Br)c21
- IC50 (Casein kinase II): 880 nM
- Ki (Casein kinase II): 630 nM

SMILES: Cn1c(=O)[nH]c2c(Br)c(Br)c(Br)c(Br)c21
- IC50 (Casein kinase II): 390 nM
- Ki (Casein kinase II): 200 nM

SMILES: Cn1c(Br)nc2c(Br)c(Br)c(Br)c(Br)c21
- IC50 (Casein kinase II): 430 nM
- Ki (Casein kinase II): 540 nM

SMILES: CSc1nc2c(Br)c(Br)c(Br)c(Br)c2[nH]1
- IC50 (Casein kinase II): 250 nM
- Ki (Casein kinase II): 70 nM

SMILES: O=C(O)CSc1nc2c(Br)c(Br)c(Br)c(Br)c2[nH]1
- IC50 (Casein kinase II): 250 nM
- Ki (Casein kinase II): 180 nM

SMILES: CCOc1nc2c(Br)c(Br)c(Br)c(Br)c2n1C
- IC50 (Casein kinase II): > 40000 nM

SMILES: CC(C)Oc1nc2c(Br)c(Br)c(Br)c(Br)c2n1C
- IC50 (Casein kinase II): 20400 nM

SMILES: CCOC(=O)CSc1nc2c(Br)c(Br)c(Br)c(Br)c2[nH]1
- IC50 (Casein kinase II): 1550 nM

SMILES: OCCNc1nc2c(Br)c(Br)c(Br)c(Br)c2[nH]1
- IC50 (Casein kinase II): 270 nM
- Ki (Casein kinase II): 130 nM

SMILES: CSc1nc2c(Br)c(Br)c(Br)c(Br)c2n1C
- IC50 (Casein kinase II): 600 nM
- Ki (Casein kinase II): 360 nM

SMILES: CN(C)c1nc2c(Br)c(Br)c(Br)c(Br)c2n1C
- IC50 (Casein kinase II): 130 nM
- Ki (Casein kinase II): 200 nM

SMILES: OCC(O)CSc1nc2c(Br)c(Br)c(Br)c(Br)c2[nH]1 (configuration not stated)
- IC50 (Casein kinase II): 150 nM
- Ki (Casein kinase II): 140 nM

SMILES: CC(O)CNc1nc2c(Br)c(Br)c(Br)c(Br)c2[nH]1 (configuration not stated)
- IC50 (Casein kinase II): 280 nM
- Ki (Casein kinase II): 140 nM

SMILES: Nc1nc2c(Br)c(Br)c(Br)c(Br)c2[nH]1
- IC50 (Casein kinase II): 300 nM
- Ki (Casein kinase II): 90 nM

SMILES: NC(=O)Cn1c(Br)nc2c(Br)c(Br)c(Br)c(Br)c21
- IC50 (Casein kinase II): 1570 nM
- Ki (Casein kinase II): 1900 nM

SMILES: O=[N+]([O-])c1ccc(CSc2nc3c(Br)c(Br)c(Br)c(Br)c3[nH]2)cc1
- IC50 (Casein kinase II): 3480 nM

SMILES: Brc1nc2c(Br)c(Br)c(Br)c(Br)c2[nH]1
- IC50 (Casein kinase II): 740 nM
- Ki (Casein kinase II): 230 nM

SMILES: CC(C)Nc1nc2c(Br)c(Br)c(Br)c(Br)c2n1C
- IC50 (Casein kinase II): 180 nM
- Ki (Casein kinase II): 190 nM

SMILES: CN(C)CCNc1nc2c(Br)c(Br)c(Br)c(Br)c2[nH]1
- IC50 (Casein kinase II): 250 nM
- Ki (Casein kinase II): 160 nM

SMILES: Brc1c(Br)c(Br)c2[nH]nnc2c1Br [TETRABROMOBENZOTRIAZOLE]
- DC50 (Jurkat [1]): 17000 nM
- inhibition [2]: 101%
- residual activity [3]: 91%
- residual activity [4]: 99%
- residual activity [5]: 102%
- residual activity [6]: 111%
- residual activity [7]: 87%
- residual activity [8]: 89%
- residual activity [9]: 89%
- residual activity [10]: 90%
- residual activity (Homo sapiens [11]): 49%
- residual activity [12]: 99%
- residual activity [13]: 90%
- residual activity [14]: 97%
- residual activity [15]: 94%
- residual activity [16]: 97%
- residual activity [17]: 96%
- residual activity (Homo sapiens [18]): 117%
- residual activity [19]: 91%
- residual activity [20]: 22%
- residual activity [21]: 64%
- residual activity [22]: 101%
- residual activity [23]: 108%
- residual activity [24]: 102%
- residual activity [25]: 91%
- residual activity [26]: 111%
- residual activity [27]: 93%
- residual activity [28]: 107%
- residual activity [29]: 103%

SMILES: CC(C)Nc1nc2c(Br)c(Br)c(Br)c(Br)c2[nH]1
- IC50 (Casein kinase II): 160 nM
- Ki (Casein kinase II): 60 nM

SMILES: CN(C)c1nc2c(Br)c(Br)c(Br)c(Br)c2[nH]1
- DC50 (Jurkat [1]): 2700 nM
- Activity (Jurkat [30]): inactive
- IC50 [31]: 120 nM
- IC50 [32]: 10500 nM
- IC50 [33]: 10300 nM
- IC50 [34]: 3570 nM
- IC50 [35]: 2380 nM
- Activity (Jurkat [36]): Active
- Activity (Jurkat [37]): Active
- residual activity [3]: 87%
- residual activity [4]: 91%
- residual activity [5]: 103%
- residual activity [6]: 73%
- residual activity [7]: 77%
- residual activity [8]: 65%
- residual activity [9]: 88%
- residual activity [10]: 52%
- residual activity (Homo sapiens [11]): 41%
- residual activity [12]: 109%
- residual activity [13]: 80%
- residual activity [14]: 29%
- residual activity [38]: 104%
- residual activity [15]: 53%
- residual activity [16]: 112%
- residual activity [17]: 73%
- residual activity (Homo sapiens [18]): 67%
- residual activity [19]: 69%
- residual activity [39]: 97%
- residual activity [20]: 2%
- residual activity [21]: 103%
- residual activity [22]: 81%
- residual activity [23]: 101%
- residual activity [24]: 95%
- residual activity [25]: 96%
- residual activity [26]: 77%
- residual activity [27]: 97%
- residual activity [28]: 85%
- residual activity [29]: 65%
